# Rows were chosen to be rich in hits. Some 3% of all compounds tested hit in one or more screens of this group.
# H9c2 protect = modulators protecting cardiomyocytes from myocardial damage; H9c2 cardiomyocytes, H2O2 injury protection, ATPLite, 2 h; protection from H2O2 cell death, % at 20 µM; actives 0.63% (n = 360,000);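 active means compounds giving at least 50% protection of heart cells from peroxide-induced death in the single-dose screen, raw or plate-pattern-corrected value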;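 further: 0% = DMSO wells with peroxide and 100% = DMSO wells without peroxide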
# Pemphigus Ab inh = inhibitors of pemphigus antibody binding to human desmoglein-3; P32926; DSG3-coupled beads, scFv-anti-DSG3-GFP binding, flow cytometry; hits give low values; binding (percent of control), % at 10 µM; actives 0.48% (n = 310,000); AID 588358;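 active means binding more than 3 SD below its plate's average and above zero; inconclusive means below that plate limit but binding exactly zero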;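 further: hits lower antibody fragment binding to DSG3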
# Granule exo inh = blocks lytic granule exocytosis. TALL-104 LAMP-1 surface exposure, flow cytometry; cells stimulated with thapsigargin and PMA. inhibition, % at 10 µM. actives 0.66% (n = 360,000);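 active means inhibition above about 55%, limit read from the data; inconclusive means no clear call, values can overlap the other calls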
# SENP1 FRET inh = blocks the human SENP1 SUMO protease catalytic domain; Q9P0U3; inhibition, % at 10 µM; AID 624204; actives 0.21% (n = 360,000); recombinant SENP1 catalytic domain, CyPet-SUMO1-YPet FRET cleavage;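 active means inhibition at least 30% at 10 µM, raw YFP signal under a set limit, fluorescence ratio 0.5 to 1.5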;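 further: 0% = enzyme with DMSO and 100% = no enzyme wells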
#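 Compound: 10 µM single point, 0.5% DMSO; Test system: hSENP1 catalytic domain, recombinant; Timing: 50 min reaction at room temperature; Technique: FRET, CFP and YFP emission; Control set: no-enzyme wells low, DMSO-plus-enzyme wells high control.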
# Myeloid diff MLP = compounds promoting myeloid differentiation | actives 1% (n = 360,000) | AID 624256 | ER-HoxA9 myeloid progenitors, lysozyme-GFP differentiation, flow cytometry | calls only at 10 µM;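 active means normalized GFP-positive differentiation at or above the plate's own cutoff, the solvent-only control mean plus 3 SD; inconclusive means no clear call, values can overlap the other calls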;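 further: cells exposed to compound for four days before flow analysis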
# HNF4A DNA FP = change in binding of human HNF4 alpha to DNA | P41235 | actives 0.3% (n = 360,000) | HNF4a-FITC DNA binding, fluorescence polarization, 1 h | activity change, % at 10 µM; in the data active means activity change above about 30%, passing the limit was not always enough
# Target sequence (P41235 whole entry, looked up): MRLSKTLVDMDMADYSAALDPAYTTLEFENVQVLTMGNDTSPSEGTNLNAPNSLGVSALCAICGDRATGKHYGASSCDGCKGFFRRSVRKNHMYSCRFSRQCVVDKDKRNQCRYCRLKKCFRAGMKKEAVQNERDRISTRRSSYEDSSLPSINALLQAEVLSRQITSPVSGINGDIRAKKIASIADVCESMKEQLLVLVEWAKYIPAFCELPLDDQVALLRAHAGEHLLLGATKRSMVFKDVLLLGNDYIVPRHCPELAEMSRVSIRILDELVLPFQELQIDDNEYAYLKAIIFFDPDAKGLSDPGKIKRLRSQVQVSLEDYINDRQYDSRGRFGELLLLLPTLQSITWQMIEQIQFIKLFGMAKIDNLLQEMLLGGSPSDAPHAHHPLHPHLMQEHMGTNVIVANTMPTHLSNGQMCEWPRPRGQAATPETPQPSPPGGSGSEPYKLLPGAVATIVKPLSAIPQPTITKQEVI
# Active calls of the source: *; i = inactive; ? = inconclusive; · = no result given; + = active, no number.
SMILES,H9c2 protect,Pemphigus Ab inh,Granule exo inh,SENP1 FRET inh,Myeloid diff MLP,HNF4A DNA FP
CCCCCCCCCCOC(=O)Cn1c(COc2ccccc2)[n+](C)c2ccccc21,-19.9,97.8,65.9*,0.6,i,7.3
CN(c1ccc(F)cc1)S(=O)(=O)c1ccc(Cl)c(C(=O)NCc2ccco2)c1,-0.6,·,4.2,3.1,+,1.3
CN1/C(=C\C(=O)COC(=O)Cn2nnc(-c3ccccc3)n2)C(C)(C)c2ccccc21,-18.3,?,14.2,-2.4,+,20.1
Cc1ccc(C(=O)N(CCC2=CCCCC2)c2c(N)n(Cc3ccccc3)c(=O)[nH]c2=O)o1,0.5,97.1,-0.3,-3.8,i,1.2
COCCNC(=O)c1cc2c(-c3ccc(Cl)cc3)nn(C)c2s1,2.2,106.2,-0.3,1.9,i,2.9
CC(C)(C)OC(=O)N1CCc2onc(-c3ccc(-n4cc(C5=CCCCC5)nn4)cc3)c2C1=O,·,·,14.7,1.7,i,-1.9
Clc1ccc(CSc2ccc(-c3cccnc3)nn2)cc1,3.3,100.4,-1.0,0.0,+,1.0
Cc1ccc(C(C)C)cc1S(=O)(=O)NCc1ccccn1,-0.9,107.5,-4.1,1.3,i,0.3
COc1cccc(CN(C)C(=O)COc2ccc(C(=O)c3ccc(Cl)cc3)cc2)c1OC,-9.0,101.4,20.5,0.0,i,1.5
O=[N+]([O-])c1ncccc1OCc1ccc(-c2ccccc2)cc1,-8.4,188.1,86.0*,1.3,i,6.0
Cc1c(O)ccc2c(-c3ccccc3)cc(=O)oc12,83.9*,99.0,5.7,-25.9,i,5.0
Cc1cn([C@H]2C[C@H](O)[C@@H](/C=C/C(=O)NCc3ccco3)O2)c(=O)[nH]c1=O,-0.1,·,-0.6,0.5,+,1.1
O=C(c1cc(COc2c(F)cccc2F)on1)N(Cc1ccccc1)CC1CC1,-11.5,·,8.0,-0.1,i,-39.0
CC(C)Cn1c(=O)c(C(=O)NCc2ccccn2)c(O)c2ccccc21,56.2*,·,1.4,2.4,i,-0.7
Oc1ccc(Cl)cc1C=Nc1ccc(Br)cc1,50.0*,98.2,-0.6,-13.6,i,1.0
Cc1ccc(S(=O)(=O)N2CCN(c3ccc(C(=O)N4CCOCC4)cc3[N+](=O)[O-])CC2)cc1,-5.9,100.0,-0.5,3.2,i,-0.7
N#CC1=C(N)Oc2cc(N)ccc2C1c1cc(Br)cs1 (centres undefined),-3.8,102.6,31.3,-27.9,+,17.1
O=C1c2cc([N+](=O)[O-])ccc2-c2cc(Br)c(N=C(NO)C(F)(F)F)cc21,-16.1,99.1,7.7,68.8*,i,19.2
COc1ccccc1N1C(=O)C=C(Sc2nc(C)cc(C)n2)C1=O,-16.7,96.0,31.8,7.3,i,5.3
CCCOc1cccc(C(=O)Nc2ccc(Br)cc2F)c1,-8.7,61.7*,-2.8,1.8,i,-0.3
O=C1Cc2cc(S(=O)(=O)NCc3ccc(F)cc3)ccc2N1,1.3,92.2,21.3,-5.6,i,-1.4
N#C/C(=C/c1ccc(N2CCCCC2)o1)c1cccc(F)c1,-4.6,161.2,25.0,-7.4,·,106.8
CCN(CC(=O)N1CCCC1)S(=O)(=O)c1ccc(OC)cc1,1.9,103.6,-1.3,-0.1,i,-1.1
CCCN(C(=O)c1cc(Cl)nc2ccccc12)c1c(N)n(Cc2ccccc2)c(=O)[nH]c1=O,-0.3,104.7,5.2,-3.0,i,3.7
Cc1[nH]c2ccccc2c1/C=N/NC(=O)c1ccccc1,3.0,88.9,-4.4,0.4,i,1.1
SMILES,H9c2 protect,Pemphigus Ab inh,Granule exo inh,SENP1 FRET inh,Myeloid diff MLP,HNF4A DNA FP
COc1ccc2c(c1)CCCC21NC(=O)NC1=O (centres undefined),4.1,101.9,0.3,0.7,i,-1.7
COC(=O)Nc1ccc2c(c1)Nc1ccccc1CC2,-0.2,104.6,6.5,-1.0,i,8.9
CS(=O)(=O)c1cnc(-c2ccccc2)nc1Sc1ccc(F)cc1,-7.7,63.6*,-7.7,1.9,i,-2.7
CC1Cc2ccccc2N1S(=O)(=O)c1cccs1 (centres undefined),-18.0,201.1,0.5,-15.1,i,114.7*
CNC(=O)c1[nH]cnc1C(=O)Nc1cccc(C)c1,6.4,106.1,-0.9,4.7,i,-6.5
CN(C)c1cccc(C(=O)OC(C(=O)Nc2ccc([N+](=O)[O-])cc2Br)c2ccccc2)c1 (centres undefined),0.6,106.2,-0.3,-2.3,i,-0.7
O=C(NCCN1CCOCC1)c1ccccc1Cl,-1.2,98.7,12.1,0.4,i,-1.0
O=C(CN(C(=O)CCC(=O)Nc1nccs1)c1ccc(F)cc1)NCCc1ccccc1,4.2,106.5,-4.6,1.2,i,2.3
COc1ccc(-c2[nH]ncc2CN2CCN(C(=O)c3cccs3)CC2)c(F)c1,-0.2,103.9,-7.1,-0.7,+,0.8
CCOC(=O)N1CCC(n2c(SCC(=O)N3CCC(C)CC3)nc3ccccc3c2=O)CC1,67.0*,98.4,-4.3,0.1,i,0.8
COc1cc(-c2cc(C(=O)Nc3cccc(C(C)=O)c3)c3ccccc3n2)cc(OC)c1OC,54.7*,113.2,-6.1,0.7,i,-1.3
Oc1ccc(CN2CCCc3ccccc32)c2cccnc12,55.7*,96.7,3.1,-36.7,i,-1.1
Cc1ccc(NC(=O)Nc2ccnc(-c3cccnc3)n2)cc1,78.2*,101.3,32.2,0.8,i,-2.4
CCOC(=O)N1CCN(C(=S)Nc2ccc3nc(N4CCN(CC)CC4)cc(C)c3c2)CC1,-0.6,111.5,1.5,-26.9,i,1.3
COc1ccccc1CCNC(=O)CCn1nc(C)c2c(C)n(-c3ccccc3)nc2c1=O,2.1,89.5,-3.3,-0.7,i,-0.6
CCCc1nc2c(=O)n(C)c(=O)nc-2n(C)n1,-31.5,·,19.8,34.0*,?,157.2*
Cc1ccc(/C=C2/C(=O)N(c3ccccc3)C(=S)N2C)o1,8.1,103.4,82.9*,-83.1,i,4.2
Cc1ccc(CNC(=O)CN(C(=O)N2CCN(C)CC2)S(=O)(=O)c2ccc(C)cc2)cc1,-1.3,100.0,2.3,1.4,i,1.2
OC(CNCC1CCCO1)Cn1c2ccc(Cl)cc2c2cc(Cl)ccc21 (centres undefined),-16.4,110.9,54.3,0.9,i,-2.5
Cn1ncc([N+](=O)[O-])c1C(=O)Nc1ccc(-c2ccccc2)cc1,-8.5,118.6,-12.4,2.8,i,4.3
CCCCn1c(SCC(=O)N(CC)C2CCS(=O)(=O)C2)nc2cc(S(N)(=O)=O)ccc21 (centres undefined),-7.9,16.2*,1.3,1.2,i,-1.0

# High-throughput results: PubChem, several laboratories
